Laboratory results published in publication PMC9876410 (Acta Pharmacologica Sinica, 2023).
“Also recorded” adds a separate entry of the source.

Legend:
L02 [1] = type: cell-based, human
HK-2 [2] = type: cell-based, human
L02 [3] = test: Cell proliferation assay; type: cell-based, human
In short: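 CCK-8 proliferation in L02 cells (DMEM, 10% FBS, 37 °C, 5% CO₂). Cells were plated overnight in 96-well plates, then given AAI (dissolved in 1% NaHCO₃) and/or SFII (dissolved in DMSO). At 0, 24 and 48 h, medium was swapped for CCK-8 reagent, incubated 2 h at 37 °C, and absorbance was read at 450 nm.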

C57BL/6 adult mice [4] = test: AAI-induced acute renal injury model in adult mice; type: in vivo
In short: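 Male C57BL/6 mice aged 8 weeks received AAI 5 mg/kg i.p. for three consecutive days, with NaHCO₃ as the vehicle control. SFII 30 or 60 mg/kg was given by oral gavage 12 h before AAI and at each injection. Mice were killed 3 days after the first AAI dose. Blood creatinine was measured. Kidney sections were stained with Sirius red (37 °C, 30 min), and the stained fibrotic area was calculated.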

C57BL/6 adult mice [5] = test: AAI-induced renal fibrosis model in adult mice; type: in vivo
In short: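 Renal fibrosis model in 8-week-old male C57BL/6 mice. A single AAI injection (10 mg/kg i.p.) was given; controls received NaHCO₃. SFII (30 or 60 mg/kg) was gavaged 12 h before AAI and then daily for 3 days; AAI-only mice received olive oil by the same schedule. Animals were killed 14 days after AAI, with body weight monitored.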

HK-2 [6] = test: Cell proliferation assay; type: cell-based, human
In short: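 HK-2 cells were kept in DMEM/F12 with 10% FBS and 1% antibiotic-antimycotic at 37 °C, 5% CO₂. They were seeded in 96-well plates overnight, then treated with AAI (in 1% NaHCO₃) and SFII (in DMSO) for 48 h. Medium was replaced with CCK-8 reagent for 2 h at 37 °C, and absorbance was read at 450 nm.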

[7] = test system: liver of adult and infant mice; test: DNA damage in liver of adult and infant mice; type: in vivo; conditions: AAI 20 mg/kg, 24 h
In short: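 Adult mice and 14-day-old infant mice were injected with PBS (negative control), diethylnitrosamine (positive control) or AAI 20 mg/kg, and killed after 24 h. Liver protein was extracted in lysis buffer and quantified by BCA. Proteins were separated by SDS-PAGE, transferred to nitrocellulose and imaged on an infrared scanner for DNA-damage markers.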

L02 [8] = test: Flow cytometry analysis of apoptosis in L02; type: cell-based, human
In short: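 L02 cells were plated in 6-well plates overnight, then treated with AAI (20 or 50 μM) with or without SFII (5 or 10 μM) for 24 h. Cells were trypsinised, spun at 1000 rpm for 3 min, washed in PBS, and stained with Annexin V-FITC or -APC plus PI for 20 min at room temperature in the dark. Flow cytometry counted Annexin V⁺/PI⁺ and Annexin V⁺/PI⁻ cells as apoptotic.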

HK-2 [9] = test: Flow cytometry analysis of apoptosis in HK-2; type: cell-based, human; conditions: AAI with SFII (10 or 20 μM), 24 h
NQO1 [10] = biological target: T1, NQO1 (Homo sapiens, UniProt P15559); test: NQO1 activity assay in L02 cells; type: cell-based; conditions: 8 h
In short: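 An NQO1-knockdown L02 line was made by infecting cells at 50% density with concentrated shNQO1 or shNC lentivirus plus polybrene for 10 h, then selecting with puromycin (2 μg/mL) for 48 h. Knockdown was verified by qRT-PCR and Western blot. NQO1 activity was measured with a commercial kit, reading absorbance at 440 nm.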

Blood coagulation assay = type: in vivo; conditions: C57BL/6 adult mice, 6 mg/kg orally, 24 h
In short: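 Adult C57BL/6 mice (4 per group) received test compound orally at 6 mg/kg and were killed 24 h later. Blood was analysed for activated partial thromboplastin time, prothrombin time and thrombin time.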

L02 [11] = test: qRT-PCR of apoptotic-related genes in L02; type: cell-based, human; conditions: AAI (20 or 50 μM) with SFII, 24 h
NQO1 [12] = biological target: T1, NQO1; test: Comprehensive 2D NQO1 biochromatography retention; type: binding; conditions: 2D NQO1 column/C18 column/TOFMS
NQO1 [13] = biological target: T1, NQO1; test: Surface plasmon resonance; type: binding
infant mice [14] = test: AAI-induced liver cancer model in infant mice; type: in vivo
HK-2 [15] = test: qRT-PCR of apoptosis-related genes in HK-2; type: cell-based, human; conditions: AAI with SFII, 24 h
In short: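 HK-2 cells (DMEM/F12, 10% FBS, 1% antibiotic-antimycotic, 37 °C, 5% CO₂) were treated with AAI, SFII, or both for 24 h. Expression of apoptosis-related genes was then measured by qRT-PCR.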

NQO1 [16] = biological target: T1, NQO1; test: NQO1 enzyme activity test; type: biochemical
NQO1 [17] = biological target: T1, NQO1; test: NQO1 activity assay in HK-2 cells; type: cell-based; conditions: HK-2, 5 μM, 8 h, vs control group
In short: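 HK-2 cells (DMEM/F12, 10% FBS, 37 °C, 5% CO₂) were treated with test compound at 5 μM for 8 h before protein extraction. NQO1 activity was measured with a commercial NQO1 activity kit, reading absorbance at 440 nm on a microplate reader.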

L02 [18] = test: ALT and AST in culture medium of L02; type: cell-based, human; conditions: AAI (20 or 50 μM) with SFII (5 or 10 μM), 24 h, vs AAI alone
In short: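 L02 cells were grown in DMEM with 10% FBS and 1% antibiotic-antimycotic at 37 °C, 5% CO₂. Cells were exposed to AAI (20 or 50 μM) with or without SFII (5 or 10 μM) for 24 h. Culture medium was then collected, and ALT and AST were measured with clinical aminotransferase test kits.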

infant mice [19] = test: Infant mice acute injury model; type: in vivo
In short: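 Male infant mice on postnatal day 14 were injected with NaHCO₃ or AAI. SFII 10 mg/kg was given 12 h before AAI; control groups were pretreated with olive oil 12 h before injection. Mice were killed 24 h after AAI. Liver and kidney were analysed by Western blot. For TUNEL, sections were quenched with 0.3% H₂O₂ (30 min, room temperature), incubated with TUNEL mix for 2 h at 37 °C in the dark, then streptavidin-HRP for 30 min at 37 °C. Apoptotic cell percentage was calculated.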

NQO1 [20] = biological target: NQO1 (Mus musculus, UniProt Q64669); test: NQO1 activity in kidney and liver tissues of mice; type: in vivo; conditions: adult mice, SFII 30, 60 mg/kg orally, 2.5 h
In short: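 NQO1 activity in mouse kidney and liver samples was measured with a commercial NQO1 activity assay kit. Sample and reaction buffer were mixed in 96-well plates, and absorbance was read at 440 nm.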

[21] = adult mice renal fibrosis model

T1 sequence (P15559 whole entry): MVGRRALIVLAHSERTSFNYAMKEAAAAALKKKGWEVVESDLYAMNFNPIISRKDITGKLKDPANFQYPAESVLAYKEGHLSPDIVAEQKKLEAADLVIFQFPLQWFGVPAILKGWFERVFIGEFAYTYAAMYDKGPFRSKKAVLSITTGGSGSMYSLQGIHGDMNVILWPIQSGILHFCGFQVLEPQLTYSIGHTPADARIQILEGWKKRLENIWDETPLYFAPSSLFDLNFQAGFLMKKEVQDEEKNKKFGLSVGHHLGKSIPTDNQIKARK
Sequence of NQO1 (Mus musculus, UniProt Q64669) (Q64669 2-274 limits assumed): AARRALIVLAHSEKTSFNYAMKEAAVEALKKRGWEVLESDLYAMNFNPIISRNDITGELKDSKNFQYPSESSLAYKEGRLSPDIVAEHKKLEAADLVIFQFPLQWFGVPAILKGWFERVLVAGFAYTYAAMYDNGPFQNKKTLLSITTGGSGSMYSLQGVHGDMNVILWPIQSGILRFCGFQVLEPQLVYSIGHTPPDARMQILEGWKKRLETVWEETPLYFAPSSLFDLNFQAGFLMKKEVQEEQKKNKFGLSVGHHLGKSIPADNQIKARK

COc1cccc2c1cc([N+](=O)[O-])c1c(C(=O)O)cc3c(c12)OCO3 [AAI, Aristolochic acid I, reference compound]
γ-H2AX expression (DNA damage) in L02 (L02 [1]; AAI 20 μM): considerable increase
expression of γ-H2AX in HK-2 (HK-2 [2]; AAI dose gradient, particularly at 100 μM): increase
anti-proliferative effect in L02 (L02 [3]; AAI 0, 5, 10, 20, 50, or 100 μM, 48 h): gradually intensified
elevation of blood CRE, fold change (C57BL/6 adult mice [4]; adult mice, AAI 5 mg/kg i.p. for 3 days, AAI alone): over 1.5
body weight, AAI (C57BL/6 adult mice [5]; [21]): intensive weight loss
AAI-induced proliferation inhibition in HK-2 (HK-2 [6]; different doses of AAI, compared with L02): better tolerance
DNA damage in the liver of adult mice [7]: scarcely caused DNA damage
γ-H2AX in the liver of infant mice ([7]; age 14 days): upregulation of γ-H2AX

COc1cccc(O)c1-c1cc(=O)c2c(O)c(OC)c(OC)c(OC)c2o1 [SFII, skullcapflavone II]
expression of P53, cleaved caspase-3, cleaved-PARP-1 and γ-H2AX in L02 (L02 [1]; AAI (20 or 50 μM) with SFII, 24 h): efficaciously decrease
expression of γ-H2AX and downstream pro-apoptotic signaling in HK-2 (HK-2 [2]; AAI with SFII, 24 h): significantly decrease
percentage of apoptotic cells in L02 (L02 [8]; AAI (20 μM, 50 μM) with SFII (5 or 10 μM), 24 h, vs AAI alone): significantly decreased
apoptosis of L02, SFII alone (L02 [8]; SFII treatment alone): did not affect
percentage of apoptotic cells in HK-2 (HK-2 [9]): reduced the percentage of apoptotic cells in HK-2 in a dose-dependent manner
inhibitory capability to NQO1 activity in L02 (NQO1 [10]; L02, 5 μM): significantly higher than oroxylin A
NQO1 activity of shNQO1-L02 (NQO1 [10]; NQO1 knockdown L02, SFII 5 μM): further reduced
activated partial thromboplastin time (APTT) (Blood coagulation assay; 6 mg/kg): not significantly altered; also recorded: barely prolonged
prothrombin time (PT) (Blood coagulation assay; 6 mg/kg): not significantly altered; also recorded: barely prolonged
thrombin time (TT) (Blood coagulation assay; 6 mg/kg): not significantly altered; also recorded: barely prolonged
inhibitory effect of AAI on cell proliferation in L02 (L02 [3]; AAI 20 μM + SFII 5 or 10 μM, 48 h, vs AAI alone): significantly relieved
cell proliferation of L02, SFII alone (L02 [3]; SFII alone): barely affected
mRNA levels of BAX, NOXA, PUMA, and BAK in L02 (L02 [11]): significantly downregulate
expressions of γ-H2AX, P53, cleaved-caspase-3, and cleaved-PARP-1 protein in kidney (C57BL/6 adult mice [4]; SFII 30 or 60 mg/kg oral + AAI 5 mg/kg): downregulated
blood CRE (C57BL/6 adult mice [4]; SFII 30 or 60 mg/kg oral + AAI 5 mg/kg, 3 days, vs AAI alone): significantly declined
fibrosis area of kidney (Sirius red staining) (C57BL/6 adult mice [4]; SFII 30 or 60 mg/kg oral + AAI 5 mg/kg, vs AAI alone, dose-dependent): significantly limited
retention on NQO1 biochromatography (NQO1 [12]): retention behaviors
Kd (NQO1 [13]): 4200 nM
renal histology (H&E and Sirius red staining) (C57BL/6 adult mice [5]; SFII 30 or 60 mg/kg gavage + single AAI 10 mg/kg i.p., day 14): effectively relieved renal tubular atrophy and interstitial fibrosis
body weight, mice pretreated with SFII (C57BL/6 adult mice [5]; [21]): no significant change
number of tumors per liver (infant mice [14]; SFII 10, 30 or 60 mg/kg gavage 12 h before AAI 20 mg/kg, 16 weeks, dose-independently): significant decrease
kidney fibrosis (infant mice [14]; SFII pretreated, 16 weeks after AAI administration): notably relieved
expression of apoptosis-related genes BAX, NOXA, PUMA, and BAK in HK-2 (HK-2 [15]): downregulated
IC50 (NQO1 [16]): 2870 nM
inhibition of NQO1 activity in HK-2 (NQO1 [17]): more efficient NQO1 inhibitory effect
ALT level in culture supernatant of L02 (L02 [18]): decreased
AST level in culture supernatant of L02 (L02 [18]): decreased
expression of DNA damage and apoptosis-related proteins in liver and kidney (infant mice [19]; SFII 10 mg/kg 12 h before AAI 20 mg/kg, 24 h): significantly decreased
cell apoptosis and interstitial fibrosis in kidney (infant mice [19]; SFII 10 mg/kg pre-treated + AAI 20 mg/kg): reduced cell apoptosis as well as interstitial fibrosis
proportion of apoptotic cells in the liver (infant mice [19]; SFII 10 mg/kg pre-treated, vs AAI alone): decreased
NQO1 enzyme activity in kidney and liver in vivo (NQO1 [20]): good inhibitory effect
AAI-induced inhibition of cell proliferation in HK-2 (HK-2 [6]; AAI 100 μM with SFII, 48 h): partially alleviated

C[C@@H]1C[C@H]2[C@@H]3CCC4=CC(=O)C=C[C@]4(C)[C@@]3(F)[C@@H](O)C[C@]2(C)[C@@]1(O)C(=O)CO [dexamethasone, reference compound]
retention on NQO1 biochromatography (NQO1 [12]): no retention

O=c1oc2ccccc2c(O)c1Cc1c(O)c2ccccc2oc1=O [dicoumarol, reference compound]
activated partial thromboplastin time (APTT) (Blood coagulation assay): significantly elevate
prothrombin time (PT) (Blood coagulation assay): significantly elevate
thrombin time (TT) (Blood coagulation assay): significantly elevate

COc1c(O)cc2oc(-c3ccccc3)cc(=O)c2c1O [oroxylin A]
activated partial thromboplastin time (APTT) (Blood coagulation assay): not significantly altered
prothrombin time (PT) (Blood coagulation assay): not significantly altered
thrombin time (TT) (Blood coagulation assay): not significantly altered
retention on NQO1 biochromatography (NQO1 [12]): retention behaviors
Kd (NQO1 [13]): 873 nM
IC50 (NQO1 [16]): 930 nM
inhibition of NQO1 activity in HK-2 (NQO1 [17]): did not notably inhibit

COc1cc(O)c2c(=O)cc(-c3ccccc3)oc2c1 [tectochrysin]
retention on NQO1 biochromatography (NQO1 [12]): retention behaviors

COc1c(O)cc(O)c2c(=O)cc(-c3ccccc3)oc12 [wogonin]
retention on NQO1 biochromatography (NQO1 [12]): retention behaviors
IC50 (NQO1 [16]): 10100 nM
